Bioassay records (PubChem)
The list is not random: actives were taken first. Their share in the collection is about 2.2%.
Efflux pump inh – antifungal efflux pump inhibition, Nile Red retention. actives 0.44% (n = 330,000). S. cerevisiae Candida pump triplex. AID 485275. inhibition, % at 10 µM;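 active = plate passing quality check with inhibition over a set limit, or well fluorescence over plate mean plus 4 SD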;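 note: Nile Red retained in pooled yeast measured as flow cytometry median fluorescence; 0% = buffer negative control and 100% = Enniatin B positive control; higher means more Nile Red kept so more efflux inhibition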
T cruzi repl – T. cruzi replication inhibition; T. cruzi beta-gal in NIH3T3, luminescence, 90 h; inhibition, % (no concentration beside the values); actives 1.4% (n = 300,000);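 active = mean inhibition across valid replicates above about 55%, limit read from the data; inconclusive = mean below that limit but half or more replicates reach it; inactive = mean below it, under half of replicates reach it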;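 note: signal also drops with host cell toxicity which is not excluded here; 0% = plate median of DMSO wells and 100% = zero luminescence signal; higher percent means less beta-gal luminescence so fewer parasites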
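System: mouse NIH/3T3 fibroblasts infected with β-gal-expressing T. cruzi Tulahuen C4 / Input: NIH/3T3 cells, 5,000 per well / Buffer or medium: Low-serum DMEM with 2% FBS / Probe or stimulus: 5000 reporter trypomastigotes per well / Schedule: ≥90 h infection period, 3 h prior cell attachment / Measured by: GalScreen luminescence, 60 min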
AI-2 QS modul – modulates the Vibrio harveyi AI-2 quorum sensing system; Vibrio harveyi JMH597 AI-2 luminescence/OD600 ratio, 9 h; hits give low values; strain lacks LuxN and CqsS sensors; 0 = neutral-control median; activity change, % at 7.5 µM; actives 0.4% (n = 300,000); in the data active = activity change below about -75%, passing the limit was not always enough; inconclusive = no clear call, values can overlap the other calls;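 note: luminescence divided by OD600 gain over 9 h not by final OD600 alone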
PolyA inhibitor – blocks polyadenylation in yeast reporter cells | actives 0.02% (n = 300,000) | activity score, % at 12 µM | S. cerevisiae SKY197-pL101 polyadenylation reporter, beta-gal luminescence; efflux-impaired pdr1/pdr3 knockout yeast; score 100 = 6 SD above DMSO | AID 1875;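 active = lowest replicate activity score at least 50, where 100 means six control SD above control mean; inconclusive = lowest score under 50 but half or more replicates reach 50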;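 note: yeast exposed to compound for 9 h at 30 °C; higher score means more reporter readthrough which indicates perturbed polyadenylation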
HDAC3 inhib – blocks human histone deacetylase 3. O15379. recombinant HDAC3, fluorogenic peptide/trypsin coupled, fluorescence. inhibition, % at 8.3 µM. actives 0.15% (n = 320,000). AID 2718; in the data active = inhibition above about 26%, passing the limit was not always enough; inconclusive = no clear call, values can overlap the other calls
Target sequence (O15379 whole entry, looked up): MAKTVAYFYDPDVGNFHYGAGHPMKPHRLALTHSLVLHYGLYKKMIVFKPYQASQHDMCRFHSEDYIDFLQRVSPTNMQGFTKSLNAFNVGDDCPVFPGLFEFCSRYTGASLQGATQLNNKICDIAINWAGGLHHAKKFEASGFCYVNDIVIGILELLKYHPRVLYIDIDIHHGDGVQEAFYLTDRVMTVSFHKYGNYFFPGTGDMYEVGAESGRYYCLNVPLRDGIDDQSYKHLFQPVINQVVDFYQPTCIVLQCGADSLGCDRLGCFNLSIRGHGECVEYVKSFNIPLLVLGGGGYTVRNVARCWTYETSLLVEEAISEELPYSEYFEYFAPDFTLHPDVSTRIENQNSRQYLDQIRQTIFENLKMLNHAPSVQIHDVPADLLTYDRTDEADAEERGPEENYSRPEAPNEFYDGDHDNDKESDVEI
JMH597 growth rt – retest: inhibitors of Vibrio harveyi JMH597 growth. OD600 absorbance, 9 h; lacks LuxN and CqsS sensors. growth inhibition, % at 7.5 µM. actives 1% (n = 750). shares compounds with AI-2 QS modul;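 active = every replicate shows growth inhibition above 50%; inconclusive = at least half, but not all, replicates pass that cutoff; inactive = fewer than half of replicates pass it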
BB721 lum counter – retest counter-screen: BB721 constitutive quorum sensing luminescence decrease. actives 95% (n = 750). inhibition, % at 7.5 µM. Vibrio harveyi BB721 luminescence, 9 h. shares compounds with AI-2 QS modul. AID 2727;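 active = inhibition above about 80% in every replicate, not just on average, limit read from the data; inconclusive = at least half of replicates past the limit, but not all; inactive = fewer than half of replicates past the limit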
BB721 growth rt – retest: blocks Vibrio harveyi BB721 growth; actives 3% (n = 750); OD600 absorbance, 9 h; growth inhibition, % at 7.5 µM; AID 2728; shares compounds with AI-2 QS modul;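 active = every replicate shows growth inhibition above 50%; inconclusive = at least half but not all replicates above 50% inhibition; inactive = under half of replicates above 50% inhibition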
AI-2 QS JMH597 – Vibrio harveyi AI-2 signaling luminescence modulation – JMH597 strain, confirmation. shares compounds with AI-2 QS modul. Vibrio harveyi JMH597 AI-2 quorum sensing luminescence, 9 h; luxN and CqsS knockout, AI-2 only. inhibition, % at 7.5 µM. actives 97% (n = 750);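 active = every replicate shows more than 75% inhibition of signal versus neutral control wells; inconclusive = half to three quarters of replicates exceed 75% inhibition; inactive = fewer than half of replicates exceed 75% inhibition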
* marks the source's active call; other numbers are inactive results; ? = inconclusive; / = no result given.

SMILES	Efflux pump inh	T cruzi repl	AI-2 QS modul	PolyA inhibitor	HDAC3 inhib	JMH597 growth rt	BB721 lum counter	BB721 growth rt	AI-2 QS JMH597
COC(=O)N/N=C/c1ccc(-c2cc(Cl)cc(Cl)c2)o1	-0.1	25.1	11.1	-10.4	3.6	/	/	/	/
O=C(NCCc1c[nH]c2ccccc12)c1ccc2c(c1)OCO2	-0.1	-8.4	-85.5*	-4.2	7.5	16.4	93.0*	11.4	96.6*
Cc1ccc(CCC(=O)Nc2ccccc2F)s1	0.0	-3.6	-88.7*	-0.2	2.3	17.5	94.3*	2.5	95.8*
CCCN(CC(=O)Nc1ccccc1C)C(=O)CCCc1c[nH]c2ccccc12	-0.1	/	/	/	4.7	/	/	/	/
O=C(NCCN1CCCCC1)c1cc(Cl)ccc1Cl	0.2	7.2	15.6	-0.1	0.8	/	/	/	/
CC(C)C(=O)OCc1cn(-c2ccc(Cl)c(Cl)c2)nn1	0.4	3.1	-82.1*	2.1	8.4	1.6	95.1*	-10.9	95.9*
Cc1ccc(CN(C)C(=O)c2cc(COc3cccc(C(F)(F)F)c3)on2)o1	0.1	3.5	-81.5*	2.9	10.8	65.4*	95.4*	86.6*	96.4*
Cc1ccc(SCCC(=O)OCC(=O)Nc2ccc(C(N)=O)cc2)cc1	0.1	/	/	/	-3.2	/	/	/	/
Cc1ccc(C)c(-c2nnc(NC(=O)CCS(=O)(=O)c3ccc(F)cc3)o2)c1	0.2	0.4	-3.7	-15.3	0.5	/	/	/	/
c1ccc(Oc2cc(-c3ccccc3)ncn2)cc1	0.1	-4.4	-93.3*	-16.2	-1.1	10.8	98.0*	10.2	98.4*
CC(C)c1ccc(/C=N/NC(=O)C2CCCC2)cc1	0.1	-3.6	?	15.4	-4.1	-1.5	91.4*	3.9	92.4*
COc1cc(NC(=O)CCc2c(C)noc2C)c(Cl)cc1C(=O)O	-0.1	/	/	/	8.1	/	/	/	/
O=C(Nc1ccc(C(F)(F)F)cc1)C1CCN(c2cnccn2)CC1	0.0	21.1	-32.3	6.0	4.0	/	/	/	/
COc1ccc(CCn2c(C)cc(C(=O)CCl)c2C)cc1OC	-0.1	47.0	12.5	-28.5	0.1	/	/	/	/
CCC(C(=O)Nc1c(C)cc(C)cc1C)N1CCCCCC1 (configuration not stated)	0.0	3.5	-85.4*	0.2	5.6	-7.8	2.0	-0.8	3.6
CCc1ccc(CN(C)C(=O)c2cc(COc3cccc(C(F)(F)F)c3)on2)nc1	-0.1	27.6	-83.4*	-9.0	17.2	?	92.1*	?	94.6*
COc1cc2c(cc1OC)C1(Nc3c-2c(C)nn3-c2ccccc2)C(=O)Nc2ccccc21 (configuration not stated)	0.0	/	/	/	-11.9	/	/	/	/
COc1ccc(CN=CC2=C(O)CC(C)(C)CC2=O)cc1	0.0	-5.8	-80.0*	-4.2	11.3	22.8	87.6*	13.0	92.3*
Cc1ccc(CNC(=O)Nc2cccc(C)c2)cc1	0.1	-4.3	-89.8*	-6.4	6.8	12.4	99.0*	24.8	99.0*
Nn1c(SCc2ccc([N+](=O)[O-])cc2)nc2ccccc2c1=O	0.4	28.7	-96.8*	-24.4	-1.3	-7.9	96.7*	-0.7	97.5*
O=C(/C=C/Sc1ccccc1)c1ccccc1	-0.1	23.7	-91.7*	-48.1	12.6	10.4	98.2*	47.4	97.9*
COC(=O)N/N=C/c1ccc([N+](=O)[O-])s1	0.2	34.2	33.2	-7.5	3.4	/	/	/	/
CCOC(=O)c1cccc(NC(=O)Cn2nc(C)n3cccc3c2=O)c1	-0.2	1.5	-97.3*	4.4	5.3	21.6	99.6*	12.4	99.8*
COc1ccc(S(=O)(=O)n2nc(OC(=O)c3ccccc3Br)cc2N)cc1	0.0	-22.5	48.0	1.0	3.7	/	/	/	/
CC(=O)Nc1ccc(OC(=O)c2ccco2)cc1	-0.1	-21.2	8.9	-10.1	5.8	/	/	/	/
SMILES	Efflux pump inh	T cruzi repl	AI-2 QS modul	PolyA inhibitor	HDAC3 inhib	JMH597 growth rt	BB721 lum counter	BB721 growth rt	AI-2 QS JMH597
Cc1ccc(-c2ccccc2[C@@H]2C[C@H]3CN(C)C(=O)[C@]34CCCN24)o1	0.0	4.7	18.0	-0.2	4.4	/	/	/	/
O=C(c1ccc2c3n(nc2c1)-c1ccccc1CO3)N1CCCCC1	0.0	-9.6	-84.1*	-13.0	-3.5	24.5	88.7*	26.5	95.1*
COc1ccccc1/C=C/CN1CCCC(CO)(Cc2cccc(Cl)c2)C1 (configuration not stated)	0.0	31.8	25.3	-10.3	0.8	/	/	/	/
O=C(CSc1n[nH]c(=O)n1C1CC1)Nc1ccc(Cl)c(Cl)c1	0.5	5.7	-82.6*	9.6	/	-16.1	88.3*	-7.2	91.4*
Cc1c(O)ccc(C(=O)COc2ccccc2F)c1O	-0.2	-1.6	?	-22.2	-0.5	28.7	88.6*	24.8	92.5*
COC(=O)/C=C1\SC(N2CCOCC2)=C(c2ccc(OC)cc2)C1=O	-0.5	20.4	41.0	-28.4	3.4	/	/	/	/
COc1ccc(NC(=O)C2CSC(C)(C)N2C=O)cc1 (configuration not stated)	-0.1	-0.4	-88.6*	-3.7	3.0	11.9	96.0*	0.6	97.1*
O=S(=O)(c1ccc(F)cc1)N1CCC(n2cnc3ccccc32)CC1	-0.1	4.5	-2.5	2.3	1.2	/	/	/	/
Nn1c(SCC(=O)Nc2ccc(OC(F)F)cc2)nnc(Cc2ccccc2)c1=O	-0.1	-5.6	-91.9*	-0.8	4.0	53.4	96.3*	?	97.1*
O=C1c2ccc(Cl)cc2S(=O)(=O)c2cccc(C(=O)N3CCC(Cc4ccccc4)CC3)c21	0.5	/	/	/	-2.7	/	/	/	/
COc1cc(/C=N/NC(=O)Cn2nnc3ccccc32)ccc1O	-0.2	-3.4	-87.1*	-24.0	6.4	-25.3	94.4*	-29.5	96.1*
Cc1nn(CC(=O)Nc2ccc(C(=O)N3CCCCC3)cc2)c(=O)c2ccccc12	0.1	5.0	-81.9*	19.1	-5.2	7.4	92.9*	-10.9	94.2*
COC(=O)CSc1nnc(COc2cccc3ccccc23)o1	-0.1	-21.2	-83.3*	-3.3	-3.8	-3.2	92.3*	-17.9	93.2*
O=C(Nc1cnn(Cc2ccc(Cl)cc2)c1)c1cnccn1	0.1	-10.8	-95.7*	-6.6	-2.4	1.2	98.9*	7.7	99.3*
